# According to the M2OR odorant receptor database:
# Changes are numbered by the printed parent chain.
# Experiments:
# Details in all cases: stereoisomer not certain
# [1] = tested on: T1, A0A140T8K0
# T1 sequence (whole entry): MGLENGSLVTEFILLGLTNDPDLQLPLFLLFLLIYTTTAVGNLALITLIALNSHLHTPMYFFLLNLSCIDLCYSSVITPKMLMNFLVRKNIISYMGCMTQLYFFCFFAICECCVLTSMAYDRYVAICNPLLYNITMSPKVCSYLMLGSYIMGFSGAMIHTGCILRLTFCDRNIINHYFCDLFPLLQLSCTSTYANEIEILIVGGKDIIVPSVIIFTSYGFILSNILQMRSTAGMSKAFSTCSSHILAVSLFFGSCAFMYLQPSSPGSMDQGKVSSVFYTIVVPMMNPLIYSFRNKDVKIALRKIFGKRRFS
# Method in brief: (§1)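 Values were gathered from published papers (main text and supplementary material), with extra details requested from the original authors when needed, and checked for typos and inconsistencies. Each receptor–molecule pair is called responsive (active) if the original authors judged the measured signal statistically different from baseline, and non-responsive (inactive) otherwise. Assay methods varied by source, often transient mammalian cell-line luciferase assays. Recorded details include cell line, G-protein, co-transfected protein and tags.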
# [2] = tested on: T2, A0A140T8K4
# T2 sequence (whole entry): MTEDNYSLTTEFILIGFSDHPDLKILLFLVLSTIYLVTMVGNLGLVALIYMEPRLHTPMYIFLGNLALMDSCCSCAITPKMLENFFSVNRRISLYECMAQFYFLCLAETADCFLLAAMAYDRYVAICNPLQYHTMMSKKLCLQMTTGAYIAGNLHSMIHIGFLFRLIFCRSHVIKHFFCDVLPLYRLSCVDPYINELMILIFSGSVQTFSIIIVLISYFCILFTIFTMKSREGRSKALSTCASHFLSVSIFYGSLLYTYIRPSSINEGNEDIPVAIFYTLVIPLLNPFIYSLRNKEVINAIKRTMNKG
# Method in brief: as §1
# [3] = tested on: T3, A0A2J8MY22
# T3 sequence (whole entry): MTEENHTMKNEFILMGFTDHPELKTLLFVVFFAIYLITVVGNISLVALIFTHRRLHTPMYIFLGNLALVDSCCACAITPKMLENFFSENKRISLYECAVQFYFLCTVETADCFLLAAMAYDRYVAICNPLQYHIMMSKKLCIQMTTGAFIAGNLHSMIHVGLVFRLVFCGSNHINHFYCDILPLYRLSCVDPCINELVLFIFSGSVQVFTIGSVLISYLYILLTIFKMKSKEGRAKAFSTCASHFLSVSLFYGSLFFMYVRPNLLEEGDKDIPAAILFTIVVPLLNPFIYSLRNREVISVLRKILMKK
# Method in brief: as §1
# [4] = tested on: T4, A0A2R8ZIW4
# T4 sequence (whole entry): T3 sequence (whole entry) with V39I, I280V
# Method in brief: as §1
# [5] = tested on: T5, A0A3Q7SVK8
# T5 sequence (whole entry): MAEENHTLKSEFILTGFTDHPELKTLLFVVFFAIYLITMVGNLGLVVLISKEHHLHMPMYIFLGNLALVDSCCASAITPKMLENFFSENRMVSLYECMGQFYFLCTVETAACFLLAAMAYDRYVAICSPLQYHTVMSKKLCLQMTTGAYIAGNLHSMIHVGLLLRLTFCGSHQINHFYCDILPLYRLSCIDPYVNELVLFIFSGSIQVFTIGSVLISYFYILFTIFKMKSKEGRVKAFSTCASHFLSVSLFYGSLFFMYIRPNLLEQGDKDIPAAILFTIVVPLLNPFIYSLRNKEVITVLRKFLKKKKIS
# Method in brief: as §1
# [6] = tested on: T6, A0A6P3DZI2
# T6 sequence (whole entry): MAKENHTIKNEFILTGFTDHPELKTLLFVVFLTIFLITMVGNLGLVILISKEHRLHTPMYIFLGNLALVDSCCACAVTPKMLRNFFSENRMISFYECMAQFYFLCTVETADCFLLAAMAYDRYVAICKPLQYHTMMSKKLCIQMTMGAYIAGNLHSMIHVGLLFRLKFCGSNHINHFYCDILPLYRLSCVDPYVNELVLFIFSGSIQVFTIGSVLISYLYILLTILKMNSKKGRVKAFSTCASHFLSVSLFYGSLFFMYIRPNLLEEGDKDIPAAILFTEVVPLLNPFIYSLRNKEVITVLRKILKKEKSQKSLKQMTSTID
# Method in brief: as §1
# [7] = tested on: T7, A0A6P6H1F7
# T7 sequence (whole entry): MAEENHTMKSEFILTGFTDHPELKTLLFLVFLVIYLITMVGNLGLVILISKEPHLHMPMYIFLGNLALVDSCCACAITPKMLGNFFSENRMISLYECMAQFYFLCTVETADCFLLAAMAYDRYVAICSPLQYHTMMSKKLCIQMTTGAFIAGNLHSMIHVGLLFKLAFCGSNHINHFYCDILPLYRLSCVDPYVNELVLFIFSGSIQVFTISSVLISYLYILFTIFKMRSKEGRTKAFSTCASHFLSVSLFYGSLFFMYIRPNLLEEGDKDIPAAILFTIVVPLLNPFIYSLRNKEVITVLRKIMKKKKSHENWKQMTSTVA
# Method in brief: as §1
# [8] = tested on: T8, A0A1L1SVG7
# T8 sequence (whole entry): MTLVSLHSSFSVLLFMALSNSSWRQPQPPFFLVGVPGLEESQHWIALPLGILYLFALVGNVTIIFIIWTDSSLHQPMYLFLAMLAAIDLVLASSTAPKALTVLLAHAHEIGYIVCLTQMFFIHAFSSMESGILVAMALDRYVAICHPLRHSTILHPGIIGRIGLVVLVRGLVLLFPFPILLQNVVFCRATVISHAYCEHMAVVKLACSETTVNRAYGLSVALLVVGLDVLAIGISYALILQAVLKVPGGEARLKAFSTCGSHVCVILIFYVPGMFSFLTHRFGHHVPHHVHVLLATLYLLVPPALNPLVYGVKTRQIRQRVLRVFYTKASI
# Method in brief: as §1
# [9] = tested on: A0A2J8KNW9
# Method in brief: as §1
# [10] = tested on: A0A2R8ZMP6
# Method in brief: as §1
smiles,measurement,setting,value
COc1nccnc1C(C)C,odorant receptor agonist call,[1],inactive
same,odorant receptor agonist call,[2],inactive
same,odorant receptor agonist call,[3],active
same,odorant receptor agonist call,[4],active
same,odorant receptor agonist call,[5],active
same,odorant receptor agonist call,[6],inactive
same,odorant receptor agonist call,[7],active
CCCCCCCO,odorant receptor agonist call,[1],inactive
same,odorant receptor agonist call,[2],inactive
same,odorant receptor agonist call,[8],inactive
COC1=C(C)OC(C)C1=O (configuration not stated),odorant receptor agonist call,[2],inactive
same,odorant receptor agonist call,[3],active
same,odorant receptor agonist call,[4],inactive
same,odorant receptor agonist call,[5],inactive
same,odorant receptor agonist call,[6],inactive
same,odorant receptor agonist call,[7],inactive
Cc1cnc(C)c(C)n1,odorant receptor agonist call,[2],inactive
same,odorant receptor agonist call,[3],active
same,odorant receptor agonist call,[4],active
same,odorant receptor agonist call,[5],active
same,odorant receptor agonist call,[6],active
same,odorant receptor agonist call,[7],active
CCCCOC=O,odorant receptor agonist call,[1],inactive
same,odorant receptor agonist call,[2],inactive
same,odorant receptor agonist call,[8],inactive
CCCCCCCCCC(=O)[O-].[H+],odorant receptor agonist call,[1],inactive
same,odorant receptor agonist call,[2],inactive
same,odorant receptor agonist call,[8],active
CCCCCCC(=O)[O-].[H+],odorant receptor agonist call,[2],inactive
same,odorant receptor agonist call,[8],inactive
O=C1Cc2ccccc2O1,odorant receptor agonist call,[1],inactive
same,odorant receptor agonist call,[2],inactive
same,odorant receptor agonist call,[8],inactive
Cc1cnc(C)cn1,odorant receptor agonist call,[2],inactive
same,odorant receptor agonist call,[3],active
same,odorant receptor agonist call,[4],active
same,odorant receptor agonist call,[5],active
same,odorant receptor agonist call,[6],inactive
same,odorant receptor agonist call,[7],active
CCc1cnc(C)c(C)n1,odorant receptor agonist call,[2],active
same,odorant receptor agonist call,[3],active
same,odorant receptor agonist call,[4],inactive
same,odorant receptor agonist call,[5],inactive
same,odorant receptor agonist call,[6],inactive
same,odorant receptor agonist call,[7],inactive
O=c1ccc2ccccc2o1,odorant receptor agonist call,[2],inactive
same,odorant receptor agonist call,[8],inactive
Cc1cncc(C)n1,odorant receptor agonist call,[2],inactive
same,odorant receptor agonist call,[3],active
same,odorant receptor agonist call,[4],active
same,odorant receptor agonist call,[5],active
same,odorant receptor agonist call,[6],active
same,odorant receptor agonist call,[7],active
COc1cnccn1,odorant receptor agonist call,[1],inactive
same,odorant receptor agonist call,[2],inactive
same,odorant receptor agonist call,[3],active
same,odorant receptor agonist call,[4],active
same,odorant receptor agonist call,[5],active
same,odorant receptor agonist call,[6],inactive
same,odorant receptor agonist call,[7],active
CCCCCCCC(=O)[O-].[H+],odorant receptor agonist call,[2],inactive
same,odorant receptor agonist call,[8],inactive
CCC(S)C(C)CO (configuration not stated),odorant receptor agonist call,[9],inactive
same,odorant receptor agonist call,[10],inactive
Cc1cnccn1,odorant receptor agonist call,[2],inactive
same,odorant receptor agonist call,[3],active
same,odorant receptor agonist call,[4],active
same,odorant receptor agonist call,[5],active
same,odorant receptor agonist call,[6],inactive
same,odorant receptor agonist call,[7],active
CCCCCO,odorant receptor agonist call,[2],inactive
same,odorant receptor agonist call,[8],inactive
CCc1nccnc1C,odorant receptor agonist call,[2],inactive
same,odorant receptor agonist call,[3],active
same,odorant receptor agonist call,[4],active
same,odorant receptor agonist call,[5],active
same,odorant receptor agonist call,[6],inactive
same,odorant receptor agonist call,[7],active
CCC(C(=O)O)c1ccccc1 (configuration not stated),odorant receptor agonist call,[2],inactive
same,odorant receptor agonist call,[8],inactive
CCc1ncc(C)nc1CC,odorant receptor agonist call,[1],inactive
same,odorant receptor agonist call,[2],inactive
same,odorant receptor agonist call,[3],active
same,odorant receptor agonist call,[4],active
same,odorant receptor agonist call,[5],active
same,odorant receptor agonist call,[6],active
same,odorant receptor agonist call,[7],active
